This is a sample that favours compounds with a hit; in the whole collection about 1.5% have one here.
ERp5 block: inhibitors of ERp5-driven insulin aggregation, primary screen, biochemical, turbidity, absorbance 650 nm, single point. AID 651711, 2012. 90 min. 350,000 compounds, 0.05% hits. inhibition, % at 9.99 µM. Protein disulfide-isomerase A6 (Homo sapiens), Q15084;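 active means mean replicate inhibition above about 25%, with every replicate also reaching it, limit read from the data, passing the limit was not always enough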
SIRT5 inh: SIRT5 desuccinylase inhibitors, primary screen, biochemical, fluorescence imaging, single point, set 5; NAD-dependent protein deacylase sirtuin-5, mitochondrial (Homo sapiens), Q9NXA8; Purified SirT5, succinyl-peptide AMC, trypsin-coupled fluorescence; inhibition, % at 15 µM; 330,000 compounds, 1.1% hits; AID 652115, 2013; in the data active means inhibition above about 15%
Target sequence (Q9NXA8 whole entry, looked up): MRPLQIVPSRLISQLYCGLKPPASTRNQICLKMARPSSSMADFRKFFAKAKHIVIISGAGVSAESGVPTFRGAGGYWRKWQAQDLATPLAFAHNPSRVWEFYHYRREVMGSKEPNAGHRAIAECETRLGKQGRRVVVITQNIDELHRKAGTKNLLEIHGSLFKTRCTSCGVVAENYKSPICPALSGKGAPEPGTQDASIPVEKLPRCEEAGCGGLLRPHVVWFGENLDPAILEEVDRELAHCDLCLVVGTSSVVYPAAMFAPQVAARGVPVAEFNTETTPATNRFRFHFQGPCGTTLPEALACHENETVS
S100A4 inh HTS: inhibitors of S100A4-myosin IIA peptide binding, primary screen, biochemical, fluorescence polarization, TAMRA-MyoIIA peptide | Protein S100-A4 (Homo sapiens), P26447 | AID 652163, 2013 | inhibition, % at 10.7 µM | 360,000 compounds, 0.14% hits;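 active means mean inhibition of at least 70% across replicates, with every replicate also reaching that level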
Target sequence (P26447 whole entry, looked up): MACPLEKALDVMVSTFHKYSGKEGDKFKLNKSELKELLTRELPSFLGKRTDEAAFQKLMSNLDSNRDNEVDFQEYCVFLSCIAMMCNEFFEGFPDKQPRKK
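Test system – S100A4 monomer (human) · Compound – single-point compound testing · Schedule – 5 min incubation before reading · Probe or stimulus – TAMRA-labelled myosin IIA heavy-chain peptide probe, 5 nM · Benchmarks – neutral control DMSO, positive control TFP · Medium – Calcium-containing HEPES buffer, pH 7.2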
GSIS activator: GLuc luminescence reporter in INS-1E cells, primary screen for activators of glucose-dependent secretion of insulin | INS-1E GLuc reporter insulin secretion, 2-3 h | activation, % at 16.6 µM | 370,000 compounds, 0.61% hits | AID 743287, 2014;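 active means lowest replicate activation of at least 40%, so every replicate reaches that level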;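 further: 0% = median of neutral control wells and 100% = median of IBMX positive control wells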
PDI inh: inhibitors of human PDI, primary screen, biochemical, turbidity, single point, plate reader. inhibition, % at 10 µM. AID 588391, 2011. PDI insulin aggregation turbidity, A650, 90 min. 350,000 compounds, 0.052% hits;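 active means mean inhibition across replicates of 30% or more, whatever share of single replicates reach that level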
* hit, by the source's call; nt = no result shown; + = active, no number.

SMILES	ERp5 block	SIRT5 inh	S100A4 inh HTS	GSIS activator	PDI inh
C[C@H]1CC=CC[C@@H](c2ccccc2)NC(=O)[C@H](Cc2ccccc2)N(C)C(=O)c2ccccc2O1 (mixture of isomers)	nt	nt	nt	-10	nt
COc1ccc(CN2C[C@@H](O)COC[C@@H]3O[C@H](CC(=O)N4CCc5ccccc5C4)CC[C@H]32)cc1	0	17*	2	-13	nt
O=C(C[C@H]1CC[C@H](NS(=O)(=O)c2ccc(F)cc2)[C@@H](CO)O1)N1CCN(c2ccccc2)CC1	-5	9	-6	6	nt
N#CC1=C(N)Oc2n[nH]c(-c3ccccc3)c2C1c1ccncc1 (stereo not drawn)	nt	nt	nt	nt	-4
COc1ccc(C2Nc3ccccc3C(=O)N2NS(C)(=O)=O)c(OC)c1 (stereo not drawn)	3	15*	-6	-6	-6
CO[C@H]1CC[C@H]2CCOc3c(C#N)cccc3C(=O)N(C)C[C@H](c3ccccc3)CC(=O)N(C)C[C@H]1O2	0	9	121*	-4	nt
Cc1ccc(-c2nc3ccccc3c(=O)o2)cc1	3	16*	-4	nt	-6
Cc1cc2cc(CN(Cc3ccc4c(c3)OCO4)C(=O)c3cnccn3)c3nnnn3c2cc1C	nt	nt	nt	nt	3
O=C(C[C@@H]1CC[C@@H](NS(=O)(=O)c2ccc(F)cc2)[C@@H](CO)O1)N1CCC(Cc2ccccc2)CC1	2	28*	4	-32	nt
COc1ccccc1-c1csc(C(C)(O)c2ccccc2)n1 (stereo not drawn)	5	16*	-8	-25	-13
COc1ccc(S(=O)(=O)Nc2cccc3c2O[C@H](CN(C)Cc2ccc(Cl)c(Cl)c2)[C@@H](C)CN([C@H](C)CO)C3=O)cc1	1	15*	-12	-17	2
C[C@@H]1CN([C@H](C)CO)S(=O)(=O)c2ccc(C#Cc3ccccc3F)cc2O[C@H]1CN(C)C(=O)Cc1cccnc1	-1	5	-9	-7	nt
C[C@@H]1CN([C@@H](C)CO)C(=O)c2cc(NS(=O)(=O)c3ccc(Cl)cc3)ccc2O[C@@H]1CN(C)S(=O)(=O)c1ccc(Cl)cc1	-4	9	1	-8	nt
CC(NCC(O)COCCC12CC3CC(CC(C3)C1)C2)c1ccccc1 (stereo not drawn)	-12	-3	-3	167*	-13
COc1ccc(NC(=O)Nc2ccc3c(c2)C(=O)N([C@H](C)CO)C[C@H](C)[C@@H](CN(C)Cc2ccc4c(c2)OCO4)O3)cc1	-2	16*	1	-11	nt
O=C(CCl)N(Cc1ccccc1)c1ccccc1	2	2	1	-2	0
O=C(N=Nc1c(O)[nH]c2ccc([N+](=O)[O-])cc12)c1cc(-c2ccccc2Cl)nc2ccccc12	1	23*	-13	9	24
CN(C)C(=O)C[C@H]1CC[C@@H](NC(=O)NC2CCCCC2)[C@@H](CO)O1	-3	6	-14	7	nt
COCC(=O)N1CC2(CCN(Cc3ccccc3Cl)CC2)c2c([nH]c3cc(OC)ccc23)[C@H]1CO	-4	5	85*	-19	nt
O=C(C[C@@H]1CC[C@H]2[C@@H](COC[C@H](O)CN2S(=O)(=O)c2ccccc2F)O1)NCc1ccccc1F	-3	-2	11	-5	nt
CCNc1nc(NCC)nc(NC(N)=S)n1	-1	0	0	-10	-1
O=C(NC[C@@H]1CC[C@@H]2[C@@H](CN2S(=O)(=O)c2ccccc2)O1)NC1CCCCC1	0	1	1	nt	nt
Cc1ccc(S(=O)(=O)N(C)C[C@@H]2Oc3ccc(NC(=O)C4CC4)cc3CC(=O)N([C@H](C)CO)C[C@@H]2C)cc1	0	0	1	12	nt
CCC(C)C(CO)NCCCn1cnc2c(SC)ncnc21 (stereo not drawn)	1	26*	-3	0	17
COc1ccc(S(=O)(=O)N(C)C[C@H]2Oc3ccc(NC(=O)NC4CCCCC4)cc3C(=O)N([C@@H](C)CO)C[C@@H]2C)cc1	-10	19*	-12	-6	nt
SMILES	ERp5 block	SIRT5 inh	S100A4 inh HTS	GSIS activator	PDI inh
COC(=O)C1=C(C)NC(c2c(O)ccc3ccccc23)C(C(=O)OC)=C1C (stereo not drawn)	nt	nt	nt	53*	7
O=C(Nc1ccc(Cl)c(Cl)c1)N[C@H]1CC[C@H](CCn2cc(C3CC3)nn2)O[C@H]1CO	5	5	65	-21	nt
CCCCCCCCN1C(=O)[C@@H](CC(=O)N2CCN(C(=O)c3ccco3)CC2)C[C@@]2(C(=O)OC)C1=C[C@H](C1CCCC1)O[C@@H]2C	2	nt	-2	54*	nt
COc1ccc(CN2C(=O)C(CC(=O)NCCc3ccccn3)CC(C(=O)N(C)C)=C2C)cc1 (stereo not drawn)	-6	1	8	-8	13
COC(=O)C[C@@H]1CC[C@@H]2[C@@H](COc3ccc(NS(=O)(=O)c4ccc(C)cc4)cc3C(=O)N2C)O1	-1	3	2	-15	nt
COc1ccc(S(=O)(=O)N(C)C[C@H]2OCCCC[C@H](C)Oc3ccc(NS(=O)(=O)c4ccc(F)cc4)cc3C(=O)N([C@@H](C)CO)C[C@H]2C)cc1	5	23*	-5	-6	nt
CCOc1ccc(-n2c(=S)sc3c(=O)n(-c4ccc(F)cc4)c(SCC(=O)O)nc32)cc1	4	29*	-1	19	-5
CCN1CCN(CCCNC(=O)c2ccc3c(c2)N(Cc2ccccc2)CCS3)CC1	6	-26	-7	43*	8
COc1ccc(NC(=O)N(C)C[C@@H]2Oc3ccc(NS(=O)(=O)c4ccc(F)cc4)cc3C(=O)N([C@H](C)CO)C[C@H]2C)cc1	2	40*	-3	10	nt
COc1cccc(NC(=O)N2CC(=O)N3[C@@H](CO)[C@@H](c4ccc(C#CCC5CCCC5)cc4)[C@@H]3C2)c1	-5	17*	4	15	nt
COC(=O)[C@H]1[C@H](CO)[C@H]2Cn3c(ccc(-c4cccc(F)c4)c3=O)[C@H]2N1C(=O)CC1CC1	6	-16	-9	6	nt
CCOc1ncccc1C(=O)OCC(=O)NCCCc1ccccc1	15	-3	-2	54*	-8
C[C@H](CO)N1C[C@H](C)[C@H](CN(C)S(=O)(=O)c2ccc(F)cc2)Oc2cc(C3=CCCC3)ccc2S1(=O)=O	4	2	2	6	nt
CCC(=O)N1CC2(C1)[C@H](c1ccc(-c3ccccc3)cc1)[C@H](CO)N2S(C)(=O)=O	3	0	-10	1	nt
N#Cc1c(-c2cccc(Br)c2)cc(-c2cccnc2)nc1N	nt	nt	nt	90*	-9
COc1ccc(C2CC(c3cccs3)=NN2C(=O)CN2CCCCC2)cc1 (stereo not drawn)	1	33*	-2	-4	17
CC(C)NC(=O)Nc1cccc2c1O[C@H](CN(C)C(=O)NC1CCCCC1)[C@H](C)CN([C@@H](C)CO)C2=O	-2	-2	6	0	nt
NC1=NC[C@H](CC2CCCCC2)N1CCc1cc(C(F)(F)F)cc(C(F)(F)F)c1	5	nt	-7	+	0
Cc1ccc(C(=O)c2sc3c(c2N)c(=O)[nH]c(=O)n3CCc2ccccc2)cc1	nt	nt	nt	25	6

Source: PubChem
